# The source made the active and inactive calls. The rule behind the calls is not given here.
# How the values were obtained:
# Rattus norvegicus [1] = assay: Hypoglycemic activity in overnight fasted Sprague-Dawley rat assessed as percent reduction in blood glucose AUC at 10 mg/kg, po measured after 4 hrs post glucose challenge by OGTT relative to control; type: functional; set-up: scale not given: the % may be the effect or the level left
# Outline: (§1)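 Overnight-fasted SD rats dosed orally at 1 or 10 mg/kg in 0.5% Methocel (vehicle controls) 60 min before oral glucose challenge. […] N=8 per group; mean ± SEM; one-way ANOVA-Dunnett.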
# [2] = AUC (0 to infinity) in C57BL mouse at 5 mg/kg, iv or 20 mg/kg, po; type: ADME, organism-based; set-up: dose 20 mg/kg; settings: in vivo
# Outline: (§2)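 Male C57 black mice given 5 mg/kg IV in 20% HPbCD or 20 mg/kg PO in 0.5% Methocel; plasma pharmacokinetic parameters derived from these dosings.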
# [3] = Oral bioavailability in C57BL mouse at 20 mg/kg; type: ADME, organism-based; settings: in vivo; outline: as §2
# [4] = AUC (0 to infinity) in Sprague-Dawley rat at 2 mg/kg, iv or 10 mg/kg, po; type: ADME, organism-based; set-up: dose 10 mg/kg; settings: in vivo
# Outline: (§3)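 Male Sprague Dawley rats dosed 2 mg/kg IV (vehicle 20% HPbCD) or 10 mg/kg PO (vehicle 0.5% Methocel); pharmacokinetic parameters derived from plasma exposure.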
# [5] = Oral bioavailability in Sprague-Dawley rat at 10 mg/kg; type: ADME, organism-based; settings: in vivo; outline: as §3
# Rattus norvegicus [6] = assay: In vivo inhibition of SGLT1/2 in overnight fasted po dosed Sprague-Dawley rat assessed as reduction in blood glucose by OGTT; type: functional, organism-based; settings: dose mg/kg 1-10
# [7] = Volume of distribution at steady state in Sprague-Dawley rat at 2 mg/kg, iv or 10 mg/kg, po; type: ADME, organism-based; settings: in vivo, read-out: Vdss; outline: as §3
# [8] = In vivo inhibition of SGLT1/2 in overnight fasted Sprague-Dawley rat assessed as amount of urinary glucose excretion assessed per 4 hrs at 10 mg/kg, po; type: functional; outline: as §1
# Rattus norvegicus [9] = assay: Hypoglycemic activity in overnight fasted po dosed Sprague-Dawley rat assessed as reduction in blood glucose AUC treated 60 mins prior to glucose challenge and measured up to 120 mins by OGTT; type: functional, organism-based; settings: dose mg/kg 1-10, time 60.0 min
# [10] = Clearance in Sprague-Dawley rat at 2 mg/kg, iv or 10 mg/kg, po; type: ADME, organism-based; settings: in vivo; outline: as §3
# [11] = Clearance in C57BL mouse at 5 mg/kg, iv or 20 mg/kg, po; type: ADME, organism-based; settings: in vivo; outline: as §2
# Rattus norvegicus [12] = assay: Hypoglycemic activity in overnight fasted po dosed Sprague-Dawley rat assessed as reduction in blood glucose treated 60 mins prior to glucose challenge by OGTT; type: functional, organism-based; settings: dose mg/kg 1-10, time 60.0 min
# [13] = Tmax in Sprague-Dawley rat at 2 mg/kg, iv or 10 mg/kg, po; type: ADME, organism-based; settings: in vivo; outline: as §3
# Mus musculus [14] = assay: Antihyperglycemic activity in db/db mouse assessed as increase in urinary glucose excretion at 10 mg/kg, po administered as single dose measured up to 24 hrs; type: functional, organism-based; settings: time hrs <=24
# Outline: (§4)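 Male db/db mice given a single oral 10 mg/kg dose or vehicle; fed blood glucose followed up to 24 h and 24-h urinary glucose excretion collected. Mean ± SE versus vehicle controls.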
# Mus musculus [15] = assay: Antihyperglycemic activity in db/db mouse assessed as decrease in blood glucose level at 10 mg/kg, po administered as single dose measured up to 24 hrs; type: functional, organism-based; settings: time hrs <=24; outline: as §4
# Rattus norvegicus [16] = assay: Hypoglycemic activity in overnight fasted Sprague-Dawley rat assessed as percent reduction in blood glucose AUC at 1 mg/kg, po measured after 4 hrs post glucose challenge by OGTT relative to control; type: functional; set-up: scale not given: the % may be the effect or the level left; outline: as §1
# [17] = Cmax in C57BL mouse at 5 mg/kg, iv or 20 mg/kg, po; type: ADME, organism-based; set-up: dose 20 mg/kg; settings: in vivo; outline: as §2
# [18] = Stability of compound in human liver microsomes assessed as parent compound remaining at 1 uM measured at 10 mins in presence of NADPH; type: ADME, Microsome; settings: liver microsomes, read-out: Stabilty
# Outline: (§5)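 Test compound at 1 μM with human, mouse or rat liver microsomes (0.5 mg/ml protein) plus NADPH cofactor; final solvents 0.01% DMSO, 0.05% acetonitrile; percent parent remaining at 10 min. Verapamil, cerivastatin and warfarin as positive controls. SD given when multiple batches were tested.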
# [19] = Half life in C57BL mouse at 5 mg/kg, iv; type: ADME, organism-based; settings: in vivo; outline: as §2
# [20] = Stability of compound in rat liver microsomes assessed as parent compound remaining at 1 uM measured at 10 mins in presence of NADPH; type: ADME, Microsome; settings: liver microsomes, read-out: Stabilty; outline: as §5
# [21] = Stability of compound in mouse liver microsomes assessed as parent compound remaining at 1 uM measured at 10 mins in presence of NADPH; type: ADME, Microsome; settings: read-out: Stabilty; outline: as §5
# [22] = Volume of distribution at steady state in C57BL mouse at 5 mg/kg, iv or 20 mg/kg, po; type: ADME, organism-based; settings: in vivo, read-out: Vdss; outline: as §2
# [23] = Half life in Sprague-Dawley rat at 2 mg/kg, iv; type: ADME, organism-based; settings: in vivo; outline: as §3
# [24] = In vivo inhibition of SGLT1/2 in overnight fasted Sprague-Dawley rat assessed as amount of urinary glucose excretion assessed per 4 hrs at 1 mg/kg, po; type: functional; outline: as §1
# [25] = Cmax in Sprague-Dawley rat at 2 mg/kg, iv or 10 mg/kg, po; type: ADME, organism-based; set-up: dose 10 mg/kg; settings: in vivo; outline: as §3
# [26] = Tmax in C57BL mouse at 5 mg/kg, iv or 20 mg/kg, po; type: ADME, organism-based; settings: in vivo; outline: as §2
compound,measurement,setting,value
COc1cc(O)c([C@@H]2O[C@H](CO)C(F)(F)[C@H](O)[C@H]2O)cc1Cc1ccc2c(c1)CCCO2,Activity,Rattus norvegicus [1],60.7%
same,AUC(0-inf),[2],9160 ng·h/mL
same,bioavailability,[3],52.1%
same,AUC(0-inf),[4],524 ng·h/mL
same,bioavailability,[5],22.3%
same,inhibition,Rattus norvegicus [6],Dose-dependent effect
same,Vd,[7],3.85 L/kg
same,Activity,[8],0.2 g
same,Activity,Rattus norvegicus [9],Dose-dependent effect
same,clearance,[10],75.6 mL/min/kg
same,clearance,[11],19 mL/min/kg
same,Activity,Rattus norvegicus [12],Dose-dependent effect
same,Tmax,[13],15 min
same,Activity,Mus musculus [14],Active
same,Activity,Mus musculus [15],Active
same,Activity,Rattus norvegicus [16],38.3%
same,Cmax,[17],4680 ng/mL
same,"remaining at 10 min, 1 µM",[18],95%
same,half-life,[19],49.8 min
same,"remaining at 10 min, 1 µM",[20],57%
same,"remaining at 10 min, 1 µM",[21],85%
same,Vd,[22],0.96 L/kg
same,half-life,[23],137 min
same,Activity,[24],0.002 g
same,Cmax,[25],258 ng/mL
same,Tmax,[26],60 min

# Source: ChEMBL document CHEMBL4725317 (Bioorg Med Chem Lett, 2020)
